High-throughput results as filed in PubChem BioAssay.
Shown are actives, neighbours in structure and some others; about 2.3% of the full set was active somewhere.
Rpn11 inh: Rpn11 (human) deubiquitinase inhibition | human 26S proteasome, Ub4-pepOG fluorescence polarization; 20S core pre-blocked with epoxomicin | inhibition, % at 20 µM | 360,000 tested, 0.59% active;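 active = inhibition at 20 µM, scaled to each plate's controls, above about 33%, limit read from the data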
TPT1 inh: C. albicans TPT1 enzyme inhibition; recombinant caTPT1, FP RNA substrate dephosphorylation; inhibition, % at 5 µM; 300,000 tested, 0.81% active; AID 1962;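 active = inhibition above the mean of all tested compounds plus 3 SD, set per screening campaign, cut at about 24% in these data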;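 note: plate controls were DMSO alone for no effect and ferristatin control at 100 nM for full effect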
Myeloid diff MLP: myeloid differentiation induction. ER-HoxA9 myeloid progenitors, lysozyme-GFP differentiation, flow cytometry. calls only at 10 µM. 360,000 tested, 1% active. AID 624256;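 active = normalized GFP-positive differentiation at or above the plate's own cutoff, the solvent-only control mean plus 3 SD; inconclusive = no clear call, values can overlap the other calls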;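 note: cells exposed to compound for four days before flow analysis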
CSN inh: inhibitors of human CSN-mediated cullin deneddylation; AID 651999; Q92905; Purified CSN, SCF-Nedd8-OG deneddylation, fluorescence polarization; inhibition, % at 12.5 µM; 360,000 tested, 0.38% active;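 active = pattern-corrected inhibition above about 35%, with an unprinted fluorescence ratio check between 0.5 and 1.5, limit read from the data, passing the limit was not always enough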;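 note: 0% = enzyme with substrate and 100% = substrate without enzyme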
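Schedule: reaction 90 min, room temperature / Assay system: HEK293T-derived human Csn5 enzyme / Input: Csn5 at 0.24 nM final / Measure: inhibition of Csn5 cleavage, % / Control set: substrate-only high control, full reaction low control / Technique: fluorescence polarization of the substrate / Buffer or medium: Tris/NaCl/DTT buffer, pH 7.5 / Reagent: SCFSkp2-Nedd8OG substrate at 10 nM final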
HNF4A DNA FP: change in binding of human HNF4 alpha to DNA; P41235; HNF4a-FITC DNA binding, fluorescence polarization, 1 h; activity change, % at 10 µM; 360,000 tested, 0.3% active; in the data active = activity change above about 30%, passing the limit was not always enough
Rpn11 confirm: confirmation of human proteasome Rpn11 inhibitors; shares compounds with Rpn11 inh; inhibition, % at 20 µM; purified human 26S proteasome, Ub4-pepOG fluorescence polarization; proteasome pretreated with epoxomicin; AID 602318; 1,900 tested, 29% active
MMP-2 counter: MMP-2 (human) inhibition counter-screen; shares compounds with Rpn11 inh; recombinant MMP-2, FRET peptide cleavage fluorescence; inhibition, % at 20 µM; 1,900 tested, 4% active; AID 602330;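 note: human MMP-2 activated beforehand with APMA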
Target sequence (P08253 whole entry, looked up): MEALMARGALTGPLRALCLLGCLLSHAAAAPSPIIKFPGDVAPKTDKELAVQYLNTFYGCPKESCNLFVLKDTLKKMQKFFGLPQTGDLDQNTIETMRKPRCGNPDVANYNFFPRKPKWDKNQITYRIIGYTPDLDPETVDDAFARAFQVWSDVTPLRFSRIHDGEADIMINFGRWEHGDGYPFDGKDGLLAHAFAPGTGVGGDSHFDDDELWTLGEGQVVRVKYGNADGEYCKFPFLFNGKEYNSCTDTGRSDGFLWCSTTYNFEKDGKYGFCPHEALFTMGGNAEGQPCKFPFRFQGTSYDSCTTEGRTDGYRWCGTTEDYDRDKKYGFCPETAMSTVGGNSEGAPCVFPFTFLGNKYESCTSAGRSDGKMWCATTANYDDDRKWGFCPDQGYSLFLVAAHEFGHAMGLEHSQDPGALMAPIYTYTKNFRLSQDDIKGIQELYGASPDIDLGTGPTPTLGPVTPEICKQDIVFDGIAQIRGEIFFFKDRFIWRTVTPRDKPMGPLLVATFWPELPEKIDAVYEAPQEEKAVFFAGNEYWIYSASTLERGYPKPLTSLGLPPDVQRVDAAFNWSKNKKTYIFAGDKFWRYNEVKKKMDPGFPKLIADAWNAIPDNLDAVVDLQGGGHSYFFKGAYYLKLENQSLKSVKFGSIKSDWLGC
Thrombin FP: counter-screen for RPN11 inhibitors: inhibition of bovine thrombin. shares compounds with Rpn11 inh. bovine thrombin cleavage of Ub4-pepOG, fluorescence polarization. inhibition, % at 20 µM. 1,900 tested, 13% active. AID 602333;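 active = mean inhibition at least 40% at 20 µM, or signal 3 deviations below plate average, so some actives read negative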;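 note: plate controls were thrombin with DMSO for no effect and buffer wells lacking thrombin for full effect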
Numbers without * were called inactive. Cut-off read from the data, not from the text of the source, unless noted: active = inhibition above about 40%; inactive = the rest.

`CCOC(=O)C1=C(C)N=c2s/c(=C\c3ccc(O)c([N+](=O)[O-])c3)c(=O)n2C1c1ccccc1OC` (stereo not drawn) gave Rpn11 inh 40*, TPT1 inh 20, Myeloid diff MLP inactive, CSN inh 14, HNF4A DNA FP 4, Rpn11 confirm 24, MMP-2 counter -21 and Thrombin FP -4.
COc1ccc(C(C(=O)NCc2ccccc2)N(Cc2ccco2)C(=O)c2snc(C(N)=O)c2N)cc1 (stereo not drawn) was read as Rpn11 inh 3, TPT1 inh -3, Myeloid diff MLP inactive, CSN inh 2 and HNF4A DNA FP 1.
Screening Clc1cccc2sc(N3CCCC3)nc12 returned Rpn11 inh -10, TPT1 inh -3, Myeloid diff MLP inactive, CSN inh 0 and HNF4A DNA FP -1.
Cc1nc2ccc(NC(=O)c3ccc(Cl)c(S(=O)(=O)N(C)c4ccccc4)c3)cc2s1 was read as Rpn11 inh 81*, TPT1 inh 0, Myeloid diff MLP inactive, CSN inh 5, HNF4A DNA FP 4, Rpn11 confirm 61*, MMP-2 counter -15 and Thrombin FP 52*.
For CC1CN(C(=S)Nc2ccccc2C(F)(F)F)CC(C)O1 (stereo not drawn) the results were Rpn11 inh 1, TPT1 inh 3, Myeloid diff MLP inactive, CSN inh -3 and HNF4A DNA FP -3.
`COc1cc(NC(=O)c2ccc(Br)cc2)ccc1NC(=O)c1cc2ccccc2o1` gave Rpn11 inh 0, TPT1 inh -1, Myeloid diff MLP inactive, CSN inh -4 and HNF4A DNA FP 3.
For CN(CC(=O)Nc1ccc(Cl)cc1)C(=O)CCc1nc2sc3c(c2c(=O)[nH]1)CCCC3 the results were Rpn11 inh 52*, TPT1 inh 23, Myeloid diff MLP inactive, CSN inh 13, HNF4A DNA FP 11, Rpn11 confirm 72*, MMP-2 counter -31 and Thrombin FP 26.
`CCOC1=C/C(=C/c2c(N)n3nc(CC(=O)N4CCCC4)sc3nc2=O)C=CC1=O` gave Rpn11 inh 71*, TPT1 inh 8, Myeloid diff MLP inactive, CSN inh 20, HNF4A DNA FP 13, Rpn11 confirm 35, MMP-2 counter 23 and Thrombin FP 38.
CCCNC(=O)c1cc(C2CCCCN2S(=O)(=O)Cc2cccc(C(F)(F)F)c2)on1 (stereo not drawn) was read as Rpn11 inh 5, Myeloid diff MLP inactive, CSN inh 1 and HNF4A DNA FP 2.
`O=C(NCCCN1CCCCCC1)c1ccc(CS(=O)(=O)Cc2ccccc2F)o1` gave Rpn11 inh 73*, Myeloid diff MLP inactive, CSN inh 97*, HNF4A DNA FP 128, Rpn11 confirm 75*, MMP-2 counter -436 and Thrombin FP 3.
Screening CC[C@]12c3[nH]c4cc(-c5ccco5)ccc4c3CCN1C(=O)[C@@H](CC(=O)NC/C=C(\C)CCC=C(C)C)C[C@@H]2C(=O)N1CCN(C(=O)C2CC2)CC1 returned Rpn11 inh 22, Myeloid diff MLP inactive, CSN inh 6 and HNF4A DNA FP 1.
O=C(NC1CCSC1)c1cccc(Cl)c1 (stereo not drawn) was read as Rpn11 inh 2, TPT1 inh 0, Myeloid diff MLP inactive, CSN inh -4 and HNF4A DNA FP -1.
`COc1ccc(-n2ccc(=O)c(C(=O)Nc3ccc(S(=O)(=O)Nc4nccs4)cc3)n2)cc1` gave Rpn11 inh 48*, TPT1 inh 0, Myeloid diff MLP inactive, CSN inh -1, HNF4A DNA FP 3, Rpn11 confirm 2, MMP-2 counter 68* and Thrombin FP 19.
CCOC(=O)Cn1ncc(-c2ccccc2)c1N was read as Rpn11 inh 169*, TPT1 inh 2, Myeloid diff MLP inactive, CSN inh -2, HNF4A DNA FP -2, Rpn11 confirm 18, MMP-2 counter -31 and Thrombin FP -3.
`Cc1c(C#N)c(=O)c(-[n+]2ccccc2)c([S-])n1-c1ccc(Cl)cc1` gave Rpn11 inh -3, TPT1 inh 3, Myeloid diff MLP inactive, CSN inh 0 and HNF4A DNA FP -5.
`CCOC(=O)C1=C(C)N=c2s/c(=C\c3ccc(OCC(=O)O)cc3)c(=O)n2C1c1ccc(Cl)cc1` (stereo not drawn) gave Rpn11 inh 46*, Myeloid diff MLP inactive, CSN inh 32, HNF4A DNA FP 6, Rpn11 confirm 91*, MMP-2 counter -11 and Thrombin FP 20.
`O=C(CN1CCCc2ccccc21)N/N=C/c1ccccc1` gave Rpn11 inh 66*, TPT1 inh 17, Myeloid diff MLP inactive, CSN inh -8, HNF4A DNA FP 3, Rpn11 confirm 10, MMP-2 counter -13 and Thrombin FP -5.
For COc1ccc(C(=O)CSc2nnc(NC(=O)C3CC(=O)N(c4ccccc4)C3)s2)cc1 (stereo not drawn) the results were Rpn11 inh 44*, TPT1 inh 4, Myeloid diff MLP inactive, CSN inh -3, HNF4A DNA FP 4, Rpn11 confirm 13, MMP-2 counter 2 and Thrombin FP -4.
Screening COc1ccc(-c2ccc3c(c2)S(=O)(=O)c2cccc(C(=O)N4CCN(c5c(Cl)cncc5Cl)CC4)c2C3=O)cc1OC returned Rpn11 inh 76*, Myeloid diff MLP inactive, CSN inh 21, HNF4A DNA FP 42*, Rpn11 confirm 43*, MMP-2 counter -13 and Thrombin FP 17.
`O=C(C[C@H]1C[C@H](C(=O)N2CCCCC2)[C@@]2(CCc3ccccc3)c3[nH]c4cc(-c5ccco5)ccc4c3CCN2C1=O)NCCN1CCOCC1` gave Rpn11 inh 43*, Myeloid diff MLP inactive, CSN inh 12, HNF4A DNA FP 17, Rpn11 confirm 1, MMP-2 counter 3 and Thrombin FP -2.
For O=C(COc1ccc(Cl)cc1)NCc1cn2cc(Cl)ccc2n1 the results were Rpn11 inh -2, TPT1 inh 0, Myeloid diff MLP inactive, CSN inh 0 and HNF4A DNA FP 1.
COc1cc(/C=C/c2ccc3cccc(O)c3n2)c(Br)cc1O was read as Rpn11 inh 39*, TPT1 inh 20, Myeloid diff MLP inactive, CSN inh 13, HNF4A DNA FP 17, Rpn11 confirm 12, MMP-2 counter -21 and Thrombin FP 1.
Nc1cccc2[nH]c(C(F)(F)F)nc12 was read as Rpn11 inh 54*, TPT1 inh 3, Myeloid diff MLP inactive, CSN inh 16, HNF4A DNA FP 5, Rpn11 confirm 23, MMP-2 counter -5 and Thrombin FP -18.
Screening CN(CC(=O)Nc1c(Cl)cccc1Cl)C(=O)CCc1nc2sc3c(c2c(=O)[nH]1)CCCC3 returned Rpn11 inh 26, TPT1 inh 13, Myeloid diff MLP inactive, CSN inh 12 and HNF4A DNA FP 6.
